Measurements reported in ChEMBL document CHEMBL1155210, “The discovery of tertiary-amine LXR agonists with potent cholesterol efflux activity in macrophages” (Bioorg Med Chem Lett, 2009).
pEC50, pKi: −log10 of the molar value.

Key:
[1] = system: RAW264.7; assay: Induction of [3H]cholesterol efflux in mouse RAW264.7 cells loaded with acetylated-LDL after 24 hrs relative to 2-(3-(3-((2-chloro-3-(trifluoromethyl)benzyl)(2,2-diphenylethyl)amino)propoxy)phenyl)acetic acid; type: functional
Procedure, shortened: (§1)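 Mouse RAW 264.7 macrophages were grown overnight, then loaded for 24 h with acetylated LDL (final 50 µg/mL) plus 3H-cholesterol (5 µCi/mL). Cells were washed and held 24 h in serum-free, phenol red-free medium with 1% fatty acid-free BSA and compound in DMSO. Efflux then ran 24 h into medium with 0.1% BSA, 5 µg/mL apoA-I and fresh compound. Filtered medium and NaOH cell lysate were counted by scintillation.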

[2] = biological target: T1, Oxysterols receptor LXR-alpha (Homo sapiens, UniProt Q13133); assay: Agonist activity at human LXRalpha assessed as association of SRC1 to LXRalpha ligand binding domain by FRET based cell-free ligand sensing assay
T1 sequence (Q13133 whole entry): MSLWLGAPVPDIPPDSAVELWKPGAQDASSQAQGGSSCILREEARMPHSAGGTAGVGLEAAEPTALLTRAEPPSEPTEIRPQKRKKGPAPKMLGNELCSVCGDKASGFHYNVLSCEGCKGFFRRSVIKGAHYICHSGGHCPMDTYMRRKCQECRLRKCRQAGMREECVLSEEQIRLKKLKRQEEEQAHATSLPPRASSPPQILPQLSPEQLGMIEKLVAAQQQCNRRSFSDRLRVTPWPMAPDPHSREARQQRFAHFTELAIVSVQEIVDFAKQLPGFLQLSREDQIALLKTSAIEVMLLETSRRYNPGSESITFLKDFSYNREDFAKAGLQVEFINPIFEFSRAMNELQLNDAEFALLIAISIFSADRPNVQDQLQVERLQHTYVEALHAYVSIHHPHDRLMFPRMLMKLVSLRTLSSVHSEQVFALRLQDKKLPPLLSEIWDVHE
Procedure, shortened: (§2)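 Cell-free FRET ligand-sensing assay measuring ligand-dependent recruitment of a 24-amino-acid steroid receptor coactivator 1 (SRC1) fragment to the LXR ligand-binding domain. Percent efficacy is expressed against the maximal agonist response of the reference agonist. Values are means of at least two experiments, standard deviation ≤10%.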

[3] = biological target: T2, Oxysterols receptor LXR-alpha (Homo sapiens) (UniProt Q13133); assay: Agonist activity at human LXRalpha assessed as association of SRC1 to LXRalpha ligand binding domain by FRET based cell-free ligand sensing assay relative 2-(3-(3-((2-chloro-3-(trifluoromethyl)benzyl)(2,2-diphenylethyl)amino)propoxy)phenyl)acetic acid; procedure, shortened: as §2
T2 sequence (whole entry): T1 sequence (Q13133 whole entry)

[4] = biological target: T3, Oxysterols receptor LXR-beta (Homo sapiens, UniProt P55055); assay: Agonist activity at human LXRbeta assessed as association of SRC1 to LXRbeta ligand binding domain by FRET based cell-free ligand sensing assay; procedure, shortened: as §2
T3 sequence (P55055 whole entry): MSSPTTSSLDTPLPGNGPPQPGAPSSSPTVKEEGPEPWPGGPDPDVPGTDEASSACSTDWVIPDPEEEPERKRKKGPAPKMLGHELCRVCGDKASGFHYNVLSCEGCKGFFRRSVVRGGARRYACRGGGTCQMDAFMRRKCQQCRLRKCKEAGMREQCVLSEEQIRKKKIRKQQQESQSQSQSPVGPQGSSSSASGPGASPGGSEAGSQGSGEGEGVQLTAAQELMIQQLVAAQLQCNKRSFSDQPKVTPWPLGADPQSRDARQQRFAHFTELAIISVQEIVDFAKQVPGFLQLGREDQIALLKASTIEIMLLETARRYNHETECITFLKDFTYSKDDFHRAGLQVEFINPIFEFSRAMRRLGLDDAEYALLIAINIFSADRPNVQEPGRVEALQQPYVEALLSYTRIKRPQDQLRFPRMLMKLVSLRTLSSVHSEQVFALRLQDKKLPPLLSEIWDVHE

[5] = system: RAW264.7; assay: Induction of [3H]cholesterol efflux in mouse RAW264.7 cells loaded with acetylated-LDL after 24 hrs; type: functional, cell-based; procedure, shortened: as §1
[6] = biological target: Oxysterols receptor LXR-beta (Homo sapiens) (UniProt P55055); assay: Agonist activity at human LXRbeta assessed as association of SRC1 to LXRbeta ligand binding domain by FRET based cell-free ligand sensing assay relative to 2-(3-(3-((2-chloro-3-(trifluoromethyl)benzyl)(2,2-diphenylethyl)amino)propoxy)phenyl)acetic acid; set-up: concentration or dose not given beside the values
[7] = system: Macrophage; assay: Increase in ABCA1 gene expression in human primary macrophages at 30 nM relative to control; type: functional
[8] = system: Macrophage; assay: Increase in ABCA1 gene expression in human primary macrophages at 100 nM relative to control; type: functional
[9] = system: Macrophage; assay: Increase in ABCG1 gene expression in human primary macrophages at 30 nM relative to control; type: functional
[10] = system: Macrophage; assay: Increase in ABCG1 gene expression in human primary macrophages at 100 nM relative to control; type: functional
[11] = system: Macrophage; assay: Increase in SREBP1 gene expression in human primary macrophages at 100 nM relative to control; type: functional
[12] = system: Macrophage; assay: Increase in ABCA1 gene expression in human primary macrophages; type: functional, cell-based
[13] = system: Macrophage; assay: Increase in ABCG1 gene expression in human primary macrophages; type: functional, cell-based
[14] = biological target: T4, Nuclear receptor subfamily 1 group I member 2 (Homo sapiens, UniProt O75469); assay: Binding affinity to PXR by scintillation proximity binding assay
T4 sequence (O75469 whole entry): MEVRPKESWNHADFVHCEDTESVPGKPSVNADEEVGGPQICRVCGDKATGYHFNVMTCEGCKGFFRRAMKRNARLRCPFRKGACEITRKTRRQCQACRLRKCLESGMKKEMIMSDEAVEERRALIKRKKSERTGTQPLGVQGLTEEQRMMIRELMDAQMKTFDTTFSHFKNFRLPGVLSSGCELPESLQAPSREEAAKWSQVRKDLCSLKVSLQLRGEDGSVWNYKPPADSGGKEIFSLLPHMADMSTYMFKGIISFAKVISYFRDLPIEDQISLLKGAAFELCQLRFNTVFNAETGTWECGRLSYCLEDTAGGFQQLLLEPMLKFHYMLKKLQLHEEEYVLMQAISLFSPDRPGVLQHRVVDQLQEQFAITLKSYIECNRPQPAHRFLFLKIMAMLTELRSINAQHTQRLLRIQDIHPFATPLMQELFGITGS

[15] = Plasma clearance in Sprague-Dawley rat at 2.6 mg/kg, iv; type: ADME, organism-based; set-up: dose 2.6 mg/kg, route intravenous
[16] = Volume of distribution at steady state in Sprague-Dawley rat at 2.6 mg/kg, iv; type: ADME, organism-based; set-up: dose 2.6 mg/kg, route intravenous; conditions: in vivo, read-out: Vdss
[17] = Half life in Sprague-Dawley rat at 2.6 mg/kg, iv; type: ADME, organism-based; set-up: dose 2.6 mg/kg, route intravenous; conditions: in vivo
[18] = Cmax in Sprague-Dawley rat at 2.6 mg/kg, iv; type: ADME, organism-based; set-up: dose 2.6 mg/kg, route intravenous; conditions: in vivo
[19] = Half life in Sprague-Dawley rat at 4.5 mg/kg, po; type: ADME, organism-based; set-up: dose 4.5 mg/kg, route oral; conditions: in vivo
Procedure, shortened: (§3)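 Pharmacokinetics were measured after an intravenous dose of 2.6 mg/kg and an oral dose of 4.5 mg/kg. Oral half-life and oral bioavailability (F%) are reported as mean ± deviation.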

[20] = Oral bioavailability in Sprague-Dawley rat at 4.5 mg/kg; type: ADME, organism-based; conditions: in vivo; procedure, shortened: as §3

SMILES | fold change (FC) [1] | pEC50 [2] | Activity [3] [%] | pEC50 [4] | pEC50 [5] | Activity [6] [%] | fold change (FC) [7] | fold change (FC) [8] | fold change (FC) [9] | fold change (FC) [10] | fold change (FC) [11] | Activity [12] | Activity [13] | pKi [14] | clearance [15] [mL/min/kg] | Vd [16] [L/kg] | half-life [17] [h] | Cmax [18] [ng/mL] | half-life [19] [h] | bioavailability [20] [%]
CC(C(=O)O)c1cccc(OCCCN(Cc2cccc(C(F)(F)F)c2Cl)CC(c2ccccc2)c2ccccc2)c1 (stereo not given) | 2 | 7.34 | 100 | 7.82 | 7.82 | 90 | – | – | – | – | – | – | – | – | – | – | – | – | – | –
C[C@@H](COc1cccc(CC(=O)O)c1)CN(Cc1cccc(C(F)(F)F)c1Cl)CC(c1ccccc1)c1ccccc1 | – | 6.55 | 67 | 7.07 | 7.12 | 70 | – | – | – | – | – | – | – | – | – | – | – | – | – | –
CCC(CC)(C(=O)O)c1cccc(OCCCN(Cc2cccc(C(F)(F)F)c2Cl)CC(c2ccccc2)c2ccccc2)c1 | – | 6.42 | 69 | 6.76 | – | 68 | – | – | – | – | – | – | – | – | – | – | – | – | – | –
CC(C)(C(=O)O)c1cccc(OCCCN(Cc2cccc(C(F)(F)F)c2Cl)CC(c2ccccc2)c2ccccc2)c1 | 2 | 7.37 | 100 | 7.82 | 8.15 | 95 | 3 | 4 | 7.5 | 11.2 | 5.8 | Dose-dependent effect | Dose-dependent effect | – | – | – | – | – | – | –
O=C(O)Cc1ccc2cc(CCN(Cc3cccc(C(F)(F)F)c3Cl)CC(c3ccccc3)c3ccccc3)oc2c1 | – | 6.48 | 53 | 7.20 | – | 75 | – | – | – | – | – | – | – | – | – | – | – | – | – | –
C[C@@H](CCN(Cc1cccc(C(F)(F)F)c1Cl)CC(c1ccccc1)c1ccccc1)Oc1cccc(CC(=O)O)c1 | – | 6.44 | 39 | 6.84 | – | 59 | – | – | – | – | – | – | – | – | – | – | – | – | – | –
O=C(O)C1CCCc2c(OCCCN(Cc3cccc(C(F)(F)F)c3Cl)CC(c3ccccc3)c3ccccc3)cccc21 (racemic) | 2 | 7.25 | 100 | 7.59 | 7.74 | 100 | 1.4 | 2.6 | 2 | 3.6 | 2.6 | Dose-dependent effect | Dose-dependent effect | – | – | – | – | – | – | –
C[C@@H](CCOc1cccc(CC(=O)O)c1)N(Cc1cccc(C(F)(F)F)c1Cl)CC(c1ccccc1)c1ccccc1 | – | 6.68 | 91 | 7.06 | 7.27 | 80 | – | – | – | – | – | – | – | – | – | – | – | – | – | –
C[C@H](CCOc1cccc(C(C)(C)C(=O)O)c1)N(Cc1cccc(C(F)(F)F)c1Cl)CC(c1ccccc1)c1ccccc1 | 2 | 8.05 | 100 | 7.96 | > 8.52 | 100 | – | – | – | – | – | – | – | – | – | – | – | – | – | –
C[C@H](CCN(Cc1cccc(C(F)(F)F)c1Cl)CC(c1ccccc1)c1ccccc1)Oc1cccc(CC(=O)O)c1 | – | 6.70 | 78 | 7.39 | 7.47 | 76 | – | – | – | – | – | – | – | < 5.00 | – | – | – | – | – | –
C[C@H](CCOc1cccc(CC(=O)O)c1)N(Cc1cccc(C(F)(F)F)c1Cl)CC(c1ccccc1)c1ccccc1 [ABEQUOLIXRON] | 2 | 7.13 | 100 | 7.60 | 7.77 | 89 | 3.6 | 6.3 | 4.2 | 8 | 5.5 | Dose-dependent effect | Dose-dependent effect | < 5.00 | 23.7 | 1.9 | 1.82 | 2130 | 2.4 | 71
O=C(O)Cc1ccc2oc(CCN(Cc3cccc(C(F)(F)F)c3Cl)CC(c3ccccc3)c3ccccc3)cc2c1 | – | 6.52 | 20 | 6.84 | – | 26 | – | – | – | – | – | – | – | – | – | – | – | – | – | –
O=C(O)Cc1cccc(OCCCN(Cc2cccc(C(F)(F)F)c2Cl)CC(c2ccccc2)c2ccccc2)c1 | – | 6.70 | – | – | 7.54 | – | 2 | 3.1 | 3.2 | 5.4 | 4.1 | Dose-dependent effect | Dose-dependent effect | 5.70 | – | – | – | – | – | –
